Source: PubChem BioAssay
Values without a mark were called inactive.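 Rule for the calls, unless noted: active = growth inhibition above 25% in both replicates, a cutoff set 3 SD above the mean; inconclusive = above 25% in only one replicate; inactive = the rest.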

Assay: S. cerevisiae growth inhibition in permissive medium (OD615), pilot counter-assay for S. cerevisiae lifespan shortening project, permissive growth control (AID 705)
Settings: OD615, 24 h, at 10 µM, stronger effect = higher value
Outline: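 Material: engineered DeaD yeast; Compound: one dose 10 µM, DMSO 0.25% final; Detection: absorbance (optical density) at 615 nm; Buffer or medium: permissive raffinose/galactose medium; Timing: 24 h exposure, 30 °C.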

In order of rising growth inhibition:
1. O=S(=O)(CCc1nnc(-c2ccccc2)o1)c1ccc2ccccc2c1  -16.3%
2. N#Cc1c(SCC(N)=O)nc2c(c1-c1ccc(O)cc1)CCCC2  -15.2%
3. CC1(C)NC(C)(C)c2nonc2/C1=N\O  -15.2%
4. Cc1c(C(=O)Nc2ccc(F)cc2)oc2ccc(S(=O)(=O)N3CCCC3)cc12  -14.8%
5. O=C(Nc1nnc(-c2ccc(Cl)s2)o1)C1CCCCC1  -14.7%
6. COc1cc(OC)cc(-c2nc(-c3ccc(Br)cc3)no2)c1  -13.6%
7. COC(=O)CSc1nc2ccccc2nc1SCC(=O)OC  -11.7%
8. CCOC(=O)c1oc2cc(O)ccc2c(=O)c1-c1ccccc1OC  -11.6%
9. O=C(NCCN1CCOCC1)c1ccc2c(c1)ncn2C1CCCC1  -10%
10. O=C(Nc1nnc(-c2ccccc2)o1)c1nc2ccccc2s1  -9.03%
11. CCOC(=O)Nc1ccc2c(c1)N(C(=O)N(CC)CC)c1ccccc1CC2  -8.36%
12. O=C(O)c1ccccc1C(=O)NCc1ccccc1  -7.18%
13. Cc1occc1C(=O)NCc1ccc2c(c1)OCO2  -7.06%
14. CC1(C)Oc2ccc3ccc(=O)oc3c2/C(=C/N)C1=O  -6.37%
15. CN1CCc2c(c3ccccc3n2Cc2ccccc2)C1  -5.23%
16. COC(=O)C1C(O)=C(C=NCC(C)N=CC2=C(O)C(C(=O)OC)C(C)(C)CC2=O)C(=O)CC1(C)C (stereo not given)  -4.88%
17. Cc1cc(OCCN2CCCC2)ccc1C(C)C  -4.67%
18. CC(C)(C)SCCNS(=O)(=O)c1ccc(F)cc1  -4.57%
19. O=C(c1ccc2nc(N3CCOCC3)sc2c1)N1CCN(C(=O)c2ccco2)CC1  -4.29%
20. Cc1ccc(-c2nn3c(C)nnc3s2)cc1NC(=O)COc1ccc(Cl)cc1  -4.13%
21. Cc1c(C(=O)NCc2cccnc2)oc2ccccc12  -3.83%
22. O=C(Cn1cnc2c(cnn2-c2ccccc2)c1=O)c1ccc(Cl)cc1  -3.83%
23. CC(=O)c1cccc(NC(=O)Cn2cc3c(n2)CCCC3)c1  -3.74%
24. COC(=O)C1C(=O)c2c([nH]c(C(=O)OC3CCCCC3)c2C)CC1C (stereo not given)  -2.87%
25. O=C(NCCn1ccc2ccccc21)c1ccc2c(c1)OCO2  -2.72%
26. Cc1cc(Nc2ccc(F)cc2C)n2nc(C)nc2n1  -2.58%
27. CCn1c(C)nc2cc(S(=O)(=O)N3CCCC3)ccc21  -1.56%
28. CCN1C(=O)c2ccccc2S(=O)c2ccc(C(=O)N3CCN(C(=O)c4ccco4)CC3)cc21 (stereo not given)  -1.51%
29. COc1ccc(C2N3CC4(C)CN2CC(C)(C3)C4=O)cc1OC (stereo not given)  -1.15%
30. CC(=O)c1c(C)[nH]c(C(=O)N2c3ccccc3CC2C)c1C (stereo not given)  -1.11%
31. O=C(c1cc(-c2cccc(O)c2)on1)N1CCCCC1  0.145%
32. Cc1onc(-c2ccccc2Cl)c1C(=O)N1CCCCC1C(=O)O (stereo not given)  0.56%
33. O=C(Nc1nc(-c2cccs2)cs1)c1ccc(S(=O)(=O)N2CCCCC2)cc1  0.945%
34. Cc1cccn2cc(-c3ccc(F)cc3)nc12  1.97%
35. COCCCN1CC23C=CC(O2)C(C(=O)O)C3C1=O (stereo not given)  2.65%
36. COC(=O)c1ccc2c(=O)n3c(nc2c1)SCC(c1ccccc1)=N3  2.69%
37. COc1ccc(C(=O)c2cn[nH]c2-c2cc(Cl)ccc2O)cc1  3.93%
38. O=C(CCn1c(=O)sc2ccccc21)NCc1ccccc1  4.34%
39. CN(C)c1ccc(NC(=O)c2cccc(N3C(=O)CCC3=O)c2)cc1  5.53%
40. COc1ccc(OCC(=O)Nc2ccccc2OC)cc1  11.4%

Assay: S. cerevisiae growth inhibition in restrictive medium, OD615, pilot screen, restrictive growth control, yeast lifespan reduction project (AID 706;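 active = growth inhibition above a set limit, 3 SD over mean compound inhibition, in both replicates, cut at about 43% in these data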;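 note: modified DeaD lifespan yeast strain shifted to restrictive glucose medium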)
Settings: OD615, 48 h, at 10 µM, stronger effect = higher value
Outline: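 Buffer or medium: restrictive glucose medium (CSMM-D); test system: modified S. cerevisiae; doses: single dose of 10 µM compound final, 0.25% DMSO; schedule: 48 h compound exposure at 30 °C; detection: absorbance (optical density) measured at 615 nm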

In order of rising growth inhibition:
1. CCOC(=O)Nc1ccc2c(c1)N(C(=O)N(CC)CC)c1ccccc1CC2  -26.2%
2. N#Cc1c(SCC(N)=O)nc2c(c1-c1ccc(O)cc1)CCCC2  -15.6%
3. O=C(O)c1ccccc1C(=O)NCc1ccccc1  -15.6%
4. COc1cc(OC)cc(-c2nc(-c3ccc(Br)cc3)no2)c1  -13.2%
5. O=C(Cn1cnc2c(cnn2-c2ccccc2)c1=O)c1ccc(Cl)cc1  -12.3%
6. COC(=O)CSc1nc2ccccc2nc1SCC(=O)OC  -9.89%
7. CC1(C)NC(C)(C)c2nonc2/C1=N\O  -9.79%
8. CN1CCc2c(c3ccccc3n2Cc2ccccc2)C1  -8.68%
9. O=S(=O)(CCc1nnc(-c2ccccc2)o1)c1ccc2ccccc2c1  -6.19%
10. Cc1c(C(=O)Nc2ccc(F)cc2)oc2ccc(S(=O)(=O)N3CCCC3)cc12  -6.18%
11. Cc1c(C(=O)NCc2cccnc2)oc2ccccc12  -5.65%
12. Cc1cc(Nc2ccc(F)cc2C)n2nc(C)nc2n1  -5.02%
13. O=C(NCCn1ccc2ccccc21)c1ccc2c(c1)OCO2  -4.68%
14. O=C(Nc1nnc(-c2ccc(Cl)s2)o1)C1CCCCC1  -4.65%
15. CC1(C)Oc2ccc3ccc(=O)oc3c2/C(=C/N)C1=O  -4.45%
16. COC(=O)C1C(O)=C(C=NCC(C)N=CC2=C(O)C(C(=O)OC)C(C)(C)CC2=O)C(=O)CC1(C)C (stereo not given)  -3.87%
17. COCCCN1CC23C=CC(O2)C(C(=O)O)C3C1=O (stereo not given)  -2.98%
18. O=C(CCn1c(=O)sc2ccccc21)NCc1ccccc1  -2.52%
19. Cc1onc(-c2ccccc2Cl)c1C(=O)N1CCCCC1C(=O)O (stereo not given)  -2.38%
20. O=C(Nc1nc(-c2cccs2)cs1)c1ccc(S(=O)(=O)N2CCCCC2)cc1  -2.17%
21. Cc1cc(OCCN2CCCC2)ccc1C(C)C  -1.01%
22. CCOC(=O)c1oc2cc(O)ccc2c(=O)c1-c1ccccc1OC  -0.685%
23. COC(=O)c1ccc2c(=O)n3c(nc2c1)SCC(c1ccccc1)=N3  -0.25%
24. CC(=O)c1cccc(NC(=O)Cn2cc3c(n2)CCCC3)c1  -0.095%
25. COC(=O)C1C(=O)c2c([nH]c(C(=O)OC3CCCCC3)c2C)CC1C (stereo not given)  2.14%
26. COc1ccc(C2N3CC4(C)CN2CC(C)(C3)C4=O)cc1OC (stereo not given)  2.95%
27. O=C(c1ccc2nc(N3CCOCC3)sc2c1)N1CCN(C(=O)c2ccco2)CC1  2.97%
28. CC(=O)c1c(C)[nH]c(C(=O)N2c3ccccc3CC2C)c1C (stereo not given)  3.09%
29. CC(C)(C)SCCNS(=O)(=O)c1ccc(F)cc1  3.38%
30. Cc1occc1C(=O)NCc1ccc2c(c1)OCO2  3.86%
31. COc1ccc(C(=O)c2cn[nH]c2-c2cc(Cl)ccc2O)cc1  4.28%
32. CN(C)c1ccc(NC(=O)c2cccc(N3C(=O)CCC3=O)c2)cc1  4.7%
33. O=C(NCCN1CCOCC1)c1ccc2c(c1)ncn2C1CCCC1  5.44%
34. CCN1C(=O)c2ccccc2S(=O)c2ccc(C(=O)N3CCN(C(=O)c4ccco4)CC3)cc21 (stereo not given)  7.19%
35. COc1ccc(OCC(=O)Nc2ccccc2OC)cc1  7.31%
36. O=C(Nc1nnc(-c2ccccc2)o1)c1nc2ccccc2s1  10.3%
37. O=C(c1cc(-c2cccc(O)c2)on1)N1CCCCC1  10.4%
38. CCn1c(C)nc2cc(S(=O)(=O)N3CCCC3)ccc21  11.8%
39. Cc1cccn2cc(-c3ccc(F)cc3)nc12  15.1%
40. Cc1ccc(-c2nn3c(C)nnc3s2)cc1NC(=O)COc1ccc(Cl)cc1  25.3%
